Assay results from ChEMBL document CHEMBL4270555, “Synthesis and biological evaluation of magnolol derivatives as melatonergic receptor agonists with potential use in depression” (Eur J Med Chem, 2018).
The source made the active and inactive calls. The rule behind the calls is not given here.

Experiments:
[1] = Drug metabolism in Sprague-Dawley rat urine assessed as 1-(5'-allyl-2'-hydroxy-6-((2S,3R,4S,5S,6R)-3,4,5-trihydroxy-6-(hydroxymethyl)tetrahydro-2H-pyran-2-yloxy)biphenyl-3-yl)prop-2-en-1-one formation at 100 mg/kg, po by UPLC-IT-TOF-MS analysis; type: ADME, organism-based; settings: in vivo
Method in brief: (§1)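 Male/unspecified SD rats (n = 6) housed individually in metabolic cages, dosed orally at 100.0 mg/kg; controls given 0.5% CMC-Na orally. Plasma, urine and faeces collected. LC-IT-TOF-MS on C18 column at 30 °C, formic acid (0.05%) water/acetonitrile gradient 5–100% B over 18 min, 0.2 mL/min; positive and negative ion modes with automatic MS/MS.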

[2] = Drug metabolism in Sprague-Dawley rat urine assessed as 5'-(1-hydroxyallyl)-5-(1-hydroxypropyl)-2'-((2S,3R,4S,5S,6R)-3,4,5-trihydroxy-6-(hydroxymethyl)tetrahydro-2H-pyran-2-yloxy)biphenyl-2-yl hydrogen sulfate formation at 100 mg/kg, po by UPLC-IT-TOF-MS analysis; type: ADME, organism-based; settings: in vivo; method in brief: as §1
[3] = Drug metabolism in Sprague-Dawley rat plasma assessed as 5,5'-diallyl-2'-hydroxybiphenyl-2-yl hydrogen sulfate formation at 100 mg/kg, po by UPLC-IT-TOF-MS analysis; type: ADME, organism-based; settings: in vivo; method in brief: as §1
Mus musculus [4] = assay: Increase in 5-hydroxyindole-3-acetic acid level in Kunming mouse hippocampus at 40 mg/kg, po treated for 7 days by HPLC-ECD analysis; type: functional, organism-based
Method in brief: (§2)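 Male Kunming mice (18–20 g) given vehicle or 40 mg/kg for 7 days, then killed by cervical dislocation. Frontal cortex, hippocampus, striatum, hypothalamus and thalamus dissected on ice, homogenized in ice-cold 0.2 M perchloric acid with 0.1 mM EDTA, centrifuged 15,000 rpm, 20 min, 4 °C. Supernatant analysed by HPLC-ECD at +0.50 V; phosphate/octanesulfonate mobile phase pH 3.0 with 12% methanol. Levels in ng/g, mean ± SEM.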

Mus musculus [5] = assay: Decrease in dopamine level in Kunming mouse hippocampus at 40 mg/kg, po treated for 7 days by HPLC-ECD analysis; type: functional, organism-based
Method in brief: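 Male Kunming mice received vehicle or 40 mg/kg for 7 days, then were killed by cervical dislocation and the brain regions dissected on ice. Tissue was homogenized in ice-cold 0.2 M perchloric acid with 0.1 mM EDTA and centrifuged at 15,000 rpm, 20 min, 4 °C. Supernatant was analyzed by HPLC-ECD (+0.50 V; phosphate/octanesulfonate mobile phase, pH 3.0). Results in ng/g, mean ± SEM.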

Mus musculus [6] = assay: Antidepressant activity in Kunming mouse assessed as decrease in immobility duration at 40 mg/kg, po by forced swim test relative to control; type: functional; design: scale not given: the % may be the effect or the level left
Method in brief: (§3)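 Male Kunming mice (18–20 g) given 10, 20 or 40 mg/kg orally; fluoxetine and agomelatine 20 mg/kg as references. Each mouse swam 6 min in a cylinder (25 × 15 cm) holding 10 cm of water at 25 ± 1 °C. Immobility over the last 4 min was scored by video tracking; n = 10, mean ± SEM versus vehicle.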

Rattus norvegicus [7] = assay: Toxicity in Sprague-Dawley rat assessed as death at 2000 mg/kg, po measured continuously for first 4 hrs followed by measured every hour for next 24 hrs and at 6 hrs intervals for following 48 hrs post dose; type: organism-based; settings: in vivo
Method in brief: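 Followed OECD 425 in adult SD rats (180–220 g), three groups of six. Vehicle control received 0.5% CMC-Na orally; separate male and female groups received 2000 mg/kg orally. Endpoints observed: behaviour, breathing, cutaneous effects, sensory nervous system responses, gastrointestinal effects and deaths.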

[8] = target: T1, Melatonin receptor type 1B (Homo sapiens) (UniProt P49286); assay: Agonist activity at human MT2 receptor expressed in HEK293 cells at 1 mM after 24 hrs by Fluo-8 dye-based calcium assay relative to control; type: functional, cell-based
T1 sequence (whole entry): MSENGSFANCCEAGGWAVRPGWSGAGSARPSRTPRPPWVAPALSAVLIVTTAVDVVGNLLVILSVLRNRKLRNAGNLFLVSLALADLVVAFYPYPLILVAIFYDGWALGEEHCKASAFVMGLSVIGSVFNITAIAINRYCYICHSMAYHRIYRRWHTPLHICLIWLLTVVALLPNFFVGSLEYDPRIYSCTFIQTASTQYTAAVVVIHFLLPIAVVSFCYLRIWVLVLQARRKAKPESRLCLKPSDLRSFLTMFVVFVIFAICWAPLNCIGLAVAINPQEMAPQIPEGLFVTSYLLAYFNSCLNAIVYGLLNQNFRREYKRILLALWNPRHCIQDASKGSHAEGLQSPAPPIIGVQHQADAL
Method in brief: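 Fluo-8 calcium assay in HEK293 cells stably expressing human MT1 or MT2, seeded 4×10^4/well and incubated 24 h. Compounds tested at 1.00 mM, agomelatine positive control at 3.33 µM; fluorescence at ex 485/em 525 nm. Agonism expressed as mean ± SD, n = 3.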

Mus musculus [9] = assay: Effect on 5-hydroxytryptamine level in Kunming mouse hippocampus at 40 mg/kg, po treated for 7 days by HPLC-ECD analysis; type: functional, organism-based; method in brief: as §2
[10] = Drug metabolism in Sprague-Dawley rat plasma assessed as (2R,2'R,3S,3'S,4S,4'S,5R,5'R,6S,6'S)-6,6'-(5,5'-diallylbiphenyl-2,2'-diyl)bis(oxy)bis(2-(hydroxymethyl)tetrahydro-2H-pyran-3,4,5-triol) formation at 100 mg/kg, po by UPLC-IT-TOF-MS analysis; type: ADME, organism-based; settings: in vivo
Method in brief: (§4)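 Rats (n = 6) housed in metabolic cages received 100.0 mg/kg orally; controls received 0.5% CMC-Na. Plasma, urine and faeces were collected and analyzed by LC-IT-TOF-MS on a C18 column at 30 °C. Gradient 5–100% acetonitrile with 0.05% formic acid over 18 min at 0.2 mL/min; positive and negative ion MS/MS.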

Mus musculus [11] = assay: Antidepressant activity in po dosed Kunming mouse assessed as decrease in immobility duration by forced swim test; type: functional, organism-based; method in brief: as §3
[12] = Drug metabolism in Sprague-Dawley rat plasma assessed as (2S,3R,4S,5S,6R)-2-(5,5'-diallyl-2'-methoxybiphenyl-2-yloxy)-6-(hydroxymethyl)tetrahydro-2H-pyran-3,4,5-triol formation at 100 mg/kg, po by UPLC-IT-TOF-MS analysis; type: ADME, organism-based; settings: in vivo; method in brief: as §4
[13] = Drug metabolism in Sprague-Dawley rat feces assessed as (2S,3S,4S,5R,6S)-3,4,5-trihydroxy-6-(5-(1-hydroxyallyl)-5'-(1-hydroxypropyl)-2'-((2S,3R,4S,5S,6R)-3,4,5-trihydroxy-6-(hydroxymethyl)tetrahydro-2H-pyran-2-yloxy)biphenyl-2-yloxy)tetrahydro-2H-pyran-2-carboxylic acid formation at 100 mg/kg, po by UPLC-IT-TOF-MS analysis; type: ADME, organism-based; settings: in vivo; method in brief: as §4
[14] = Drug metabolism in Sprague-Dawley rat feces assessed as 5'-acryloyl-2'-hydroxy-5-propionylbiphenyl-2-yl hydrogen sulfate formation at 100 mg/kg, po by UPLC-IT-TOF-MS analysis; type: ADME, organism-based; settings: in vivo; method in brief: as §4
Rattus norvegicus [15] = assay: Toxicity in Sprague-Dawley rat assessed as irritation at 2000 mg/kg, po measured over 4 hrs; type: organism-based; settings: in vivo
Method in brief: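 Acute oral toxicity run per OECD 425 in adult SD rats (180–220 g). Six animals per group: vehicle control (0.5% CMC-Na, oral), male rats and female rats each dosed orally at 2000 mg/kg. Animals were watched continuously for the first 4 h for behavior, breathing, cutaneous signs (irritation, ulceration, caustic injury, skin rashes), sensory nervous and gastrointestinal effects. Later checks were hourly for 24 h, then every 6 h for 48 h.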

SMILES: C=CCc1ccc(O)c(-c2cc(CC=C)ccc2O[C@@H]2O[C@H](CO)[C@@H](O)[C@H](O)[C@H]2O)c1
- Drug metabolism [1]: Metabolite_Detected
- Drug metabolism [2]: Metabolite_Detected
- Drug metabolism [3]: Metabolite_Notdetected
- Activity (Mus musculus [4]): Active
- Activity (Mus musculus [5]): Active
- Activity (Mus musculus [6]): 37.66%
- Activity (Rattus norvegicus [7]): Non-Toxic
- Activity [8]: 151%
- Activity (Mus musculus [9]): inactive
- Drug metabolism [10]: Metabolite_Notdetected
- Activity (Mus musculus [11]): Dose-dependent effect
- Drug metabolism [12]: Metabolite_Detected
- Drug metabolism [13]: Metabolite_Detected
- Drug metabolism [14]: Metabolite_Notdetected
- Activity (Rattus norvegicus [15]): Non-Toxic
